Data published in the RNAGym collection of RNA variant scans (doi:10.1126/science.aae0568).
Variants at the floor of the assay were thinned out.

B1: tRNA (parent)
chain: GUUCCGUUGGCGUAAUGGUAACGCGUCUCCCUCCUAAGGAGAAGACUGCGGGUUCGAGUCCCGUACGGAACG

Variants of: B1
Assay: yeast fitness relative to wild type (ratio to wild type); higher = fitter; tRNA-Arg(CCU), competitive growth, 37 C, YPD
In short: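 The tRNA-Arg(CCU) gene variants were made by chemical synthesis with a 3% per-site mutation rate at 69 sites and inserted at the native genomic locus of Saccharomyces cerevisiae. After pooling, the strains were competed in YPD at 37°C for 24 hours in six parallel replicates. Gene amplicons from the start population and each end population were read by 100-nucleotide paired-end sequencing, and Darwinian fitness relative to wild type was taken from genotype frequency changes. Genotypes needed ≥ 100 starting reads, and estimates < 0.5 were set to 0.5.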

Row | Variant | yeast fitness
1 | U28A G38C G41A C46A | ≤ 0.5
2 | A14C A15C A21U A57G A65G | ≤ 0.5
3 | C22A U35A A70U | ≤ 0.5
4 | A15C A36U U64A | ≤ 0.5
5 | C4A U7G G12C C29A C30U C34U C61U C66A | ≤ 0.5
6 | C4G U8A G12A | 0.6
7 | A14C U47A G52A | ≤ 0.5
8 | G6C C33A G56A U59A | ≤ 0.5
9 | G23C C34U A36U C55A | 0.581
10 | G56C A57G C61G C66U A69G | ≤ 0.5
11 | A21U C24A A43C G48A A69C | ≤ 0.5
12 | G10A C11A A15C C24A C34A C46G G51A | ≤ 0.5
13 | G9A A20G | 1.05
14 | U26C U53C G58A | 0.686
15 | C30U G51C | 0.535
16 | C22U U32G C34U A40G C66U | 0.647
17 | C11G A20C C24G | ≤ 0.5
18 | C27A G39C A57U | ≤ 0.5
19 | A14U C29G G51A C66G | ≤ 0.5
20 | A15C C22G C33U U59G C62G | 0.981
21 | G12C G18C C27A G38C C49G | ≤ 0.5
22 | U8C G10A U16A A65G | 0.605
23 | G12A A15G G48A | 0.763
24 | A57G G68A | 0.944

Row | Variant | yeast fitness
25 | C24U C31A C55G A57U | 0.532
26 | U16C G23C G51C | ≤ 0.5
27 | C27G C31U C49G G58C | ≤ 0.5
28 | C24G G25C A45G | 0.512
29 | G6C A15G A21G G25A A40C C61A A65U | ≤ 0.5
30 | G10C G68C | 0.697
31 | U16G U28G C34U G63C | 0.608
32 | U13A C24A G51A C61A A69U | ≤ 0.5
33 | G10A A37U A65U | ≤ 0.5
34 | G56C A70C | 0.813
35 | A14U G17U C24A C30G | ≤ 0.5
36 | U8C A21G | 1.03
37 | C4U A40G C62U | 0.667
38 | G25C U64A | 0.709
39 | G12C A15C A20U U53A U59G | ≤ 0.5
40 | C5U U13A A15G G50C A57G | 0.536
41 | C4A U8A G17C C31U | 0.558
42 | C11G A15U C34A A42C | ≤ 0.5
43 | C4G G18A C30U C60G | 0.515
44 | G10U A15U C31G G50C U59C | ≤ 0.5
45 | C27G G50A C55G C62G G67U | ≤ 0.5
46 | C5A G17A G18A G25A C55A | 0.552
47 | U35C A36G G58A G67A | ≤ 0.5
48 | U7C A69U | 0.913

Row | Variant | yeast fitness
49 | C60G C61U G63A | ≤ 0.5
50 | U13A U28C A45U | 0.702
51 | C24A C31U A36G A37G G48A U53G | 0.653
52 | C5G A20G A42G C66G | ≤ 0.5
53 | A14G U47C | 0.871
54 | C33G A36U | 0.589
55 | C5U C30U A45U | 0.701
56 | G50C C55A C60A | ≤ 0.5
57 | A20U A36G C49U A70U | ≤ 0.5
58 | C5A A15G C33U G44C | ≤ 0.5
59 | U2C U28A A70G | ≤ 0.5
60 | A15G A37C C46U C49U | ≤ 0.5
61 | C27G C49A G58C | ≤ 0.5
62 | A15C G39C | 0.638
63 | A15G A20G A40C C46U C49A A57U A65C C66G | ≤ 0.5
64 | A21U A36C A45C G48A C55A | ≤ 0.5
65 | A36U G51C | 0.612
66 | C62A G68C | 0.875
67 | C11A U35A G52A | ≤ 0.5
68 | C24U C34U G58A | ≤ 0.5
69 | U16C C29A C55G | 0.573
70 | A40U A43C | 1
71 | G6A A20C C61A | ≤ 0.5
72 | G23A C31U G48C C55G A69U | ≤ 0.5

Row | Variant | yeast fitness
73 | U3A U26C | 0.884
74 | C4G G41C C46A | 0.709
75 | C46G G52C | 0.585
76 | G12C U28G | 0.696
77 | A45U C46G G52A | 0.578
78 | C31G A43U C46G | 0.586
79 | G38A A40C | 0.624
80 | C24A U26G A43C | 0.516
81 | G6C G12A A21G | 0.552
82 | C30G C34G A57U | ≤ 0.5
83 | U3C C62G | 0.853
84 | G9A C24U U32A | 0.564
85 | C4G G12A U19C C29G A57G C61A A65C C66U | 0.634
86 | C24A C49U U59G C62U A70G | ≤ 0.5
87 | C4U C27U U32C | 0.615
88 | A45G G58C G67U G68C | ≤ 0.5
89 | U2G A15C C24U | 0.591
90 | C31U U32A U35C | 0.593
91 | C11A G12A G23A C33G A45C | ≤ 0.5
92 | C11G A36C A43U | ≤ 0.5
93 | C27G C31U A42G U53C | ≤ 0.5
94 | A36C C61A | 0.523
95 | C27G C30A | 0.632
96 | C22G A57U C61U | ≤ 0.5

Row | Variant | yeast fitness
97 | C55U G63C | 0.567
98 | G38A G48A C49G A69U | ≤ 0.5
99 | G10C U32A G38C U64C | ≤ 0.5
100 | C4U C49G G50C | ≤ 0.5
101 | C27U C29G C61U | 0.675
102 | C29A C34U G48C | ≤ 0.5
103 | G10C U35G C66U | ≤ 0.5
104 | U28G C30A | 0.645
105 | G17A A57C G63A G67A | ≤ 0.5
106 | U2G G39A G68U | ≤ 0.5
107 | U53C G58A | 1.02
108 | A14G A15U G68U | ≤ 0.5
109 | A57U A69C | 0.69
110 | A40C G67U | 0.815
111 | C29A A37U | ≤ 0.5
112 | A20C C34A G50C C61U | ≤ 0.5
113 | U7A U28C | 0.711
114 | C29G A40C A42C G58A | ≤ 0.5
115 | G12A C22G A69U | 0.791
116 | C29G C34A C60A | ≤ 0.5
117 | C4G A20C U26G C33U G44C U59A G67A | ≤ 0.5
118 | U3C C24G C33G C66U | ≤ 0.5
119 | U2A C46G C49U | 0.686
120 | G9C C46U | 0.896

Row | Variant | yeast fitness
121 | U26A C31U | 0.999
122 | U8A A21G C24A C30A A45U U47C C49A | 0.572
123 | U7G G9A C31G A36G G68C | ≤ 0.5
124 | A21G A42U C66U | 0.56
125 | C5U A20G A37G G67A | ≤ 0.5
126 | G56C C62A | 0.563
127 | A15G G25A C27U C49U | 0.714
128 | C4U C5G C27A | ≤ 0.5
129 | U8G G52A | 0.512
130 | C11U C31A G51C | 0.532
131 | A57U A69U A70C | ≤ 0.5
132 | G44C A70G | 0.954
133 | G39A C49U C62U | 0.664
134 | U26G C33A A42U C55G | 0.556
135 | C4U A14U C24G C30U C60G C62U | 0.663
136 | C24U A36C A43U A69U | 0.517
137 | U28C C30G C49G | ≤ 0.5
138 | C5G G48A G56C A65G | ≤ 0.5
139 | U2G U7G C60U C61A G67C | ≤ 0.5
140 | U26A C30A C34A G48C G68U | ≤ 0.5
141 | U19C G38C G44C C46A G68C | ≤ 0.5
142 | C11G C34A C60A | ≤ 0.5
143 | C46U G52A | 0.729
144 | C11U A36G G41A C49U G63A | ≤ 0.5

Row | Variant | yeast fitness
145 | U13A C22G C31G | 0.547
146 | C5G G10C C31U A70G | ≤ 0.5
147 | C22U U28G A45G | ≤ 0.5
148 | U3C C34A G52A | ≤ 0.5
149 | G25C A42G C55U | ≤ 0.5
150 | U2A U16G A70C | 0.835
151 | G18C U53G C60A | ≤ 0.5
152 | U8A C46A U54C | 0.666
153 | U7C G9A G23C A45C | ≤ 0.5
154 | C29U A42U U64C C66U A69U | ≤ 0.5
155 | C27G G67A | 0.637
156 | G39C G41A C60G C61U C62G A65U | 0.547
157 | U2C C4U C34A A65C C66G | 0.583
158 | U19A A65G | 1.05
159 | U8A G18C G25C C60U U64A | ≤ 0.5
160 | A21U A36C G56C | ≤ 0.5
161 | C61U G67C | 0.892
162 | U16C A37G C61G A69G | 0.687
163 | G44A C55G G63C | ≤ 0.5
164 | C27G G50C C60G | ≤ 0.5
165 | C5G C24G C61A C62A G68C | 0.69
166 | G51A C61U C66G | ≤ 0.5
167 | C5G A20U G25A G41A C55G U64G | 0.534
